# ChEMBL document CHEMBL1133747, “A rational approach to the design and synthesis of a new bradykinin B(1) receptor antagonist” (J Med Chem, 2000)
# pKi: −log10 of the molar value. The source made the active and inactive calls. The rule behind the calls is not given here. Square brackets hold non-standard residues; d marks the D form. Peptide text beside a SMILES is read from it. ξ: configuration not given here. Oic(3aξ,7aξ) = O=C(O)[C@@H]1CC2CCCCC2N1; Tic = O=C(O)[C@@H]1Cc2ccccc2CN1; Aun = NCCCCCCCCCCC(=O)O
# Tests used:
# [1] = target: T1, B1 bradykinin receptor (Homo sapiens) (UniProt P46663); experiment: Binding affinity towards human cloned B1 receptor was determined using [3H][des-Arg10-Leu9]-kallidin as radioligand; No significant affinity at 10E-5 M
# T1 sequence (whole entry): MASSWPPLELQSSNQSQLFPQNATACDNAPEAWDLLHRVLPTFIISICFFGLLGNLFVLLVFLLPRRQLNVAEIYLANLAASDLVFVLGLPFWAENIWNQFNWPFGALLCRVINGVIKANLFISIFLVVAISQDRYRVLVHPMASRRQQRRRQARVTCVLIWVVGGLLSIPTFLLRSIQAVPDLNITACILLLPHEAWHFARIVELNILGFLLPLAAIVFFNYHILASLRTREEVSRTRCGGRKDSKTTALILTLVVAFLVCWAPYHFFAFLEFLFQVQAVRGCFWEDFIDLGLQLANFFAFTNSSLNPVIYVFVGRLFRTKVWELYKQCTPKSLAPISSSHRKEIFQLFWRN
# [2] = target: T2, B2 bradykinin receptor (Homo sapiens) (UniProt P30411); experiment: Binding affinity towards human cloned B2 receptor was determined using [3H]BK as radioligand; Inactive
# T2 sequence (whole entry): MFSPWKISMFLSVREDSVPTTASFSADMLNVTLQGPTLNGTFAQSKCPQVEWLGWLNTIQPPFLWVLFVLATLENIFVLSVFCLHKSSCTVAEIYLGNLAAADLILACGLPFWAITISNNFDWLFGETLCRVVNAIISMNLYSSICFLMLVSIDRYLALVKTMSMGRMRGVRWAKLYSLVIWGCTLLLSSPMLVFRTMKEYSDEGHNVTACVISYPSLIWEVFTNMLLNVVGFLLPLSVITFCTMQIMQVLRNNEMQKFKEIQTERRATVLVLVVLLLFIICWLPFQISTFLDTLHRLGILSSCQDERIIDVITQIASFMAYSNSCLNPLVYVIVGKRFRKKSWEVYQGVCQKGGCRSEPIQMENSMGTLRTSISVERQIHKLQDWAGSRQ
# Homo sapiens = organism: Homo sapiens; experiment: Competitive inhibition of the contraction of the human umbilical vein induced by the potent B1 receptor agonist [des-Arg10]-kallidin; assay type: functional; conditions: read-out: pA2 (converted)
# Method in brief: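 Human umbilical vein rings (3-4 mm) incubated overnight at 37 °C in Krebs (B1 induction), then set in organ baths at 37 °C, 95% O2/5% CO2, stretched to 1 g. Antagonist or vehicle 15 min before [des-Arg10]-kallidin concentration-response curve (one per ring), expressed as % of 1 µM U46619 maximal contraction.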
# B1 bradykinin receptor = target: T3, B1 bradykinin receptor (Homo sapiens, UniProt P46663); experiment: Binding affinity towards human cloned B1 receptor was determined using [3H][des-Arg10-Leu9]-kallidin as radioligand
# T3 sequence (P46663 whole entry): T1 sequence (whole entry)
# B2 bradykinin receptor = target: T4, B2 bradykinin receptor (Homo sapiens, UniProt P30411); experiment: Binding affinity towards human cloned B2 receptor was determined using [3H]BK as radioligand
# T4 sequence (P30411 whole entry): T2 sequence (whole entry)
# [3] = target: T1, B1 bradykinin receptor (Homo sapiens); experiment: Binding affinity towards human cloned B1 receptor was determined using [3H][des-Arg10-Leu9]-kallidin as radioligand; No significant affinity at 10 uM
# Rattus norvegicus = organism: Rattus norvegicus; experiment: Compound was tested for antagonist activity on rat ileum longitudinal smooth muscle; assay type: functional; conditions: read-out: pA2 (converted)
Structure (SMILES),NA [2],NS [3],further results
NCCCC[C@H](N)C(=O)N[C@@H](CCCN=C(N)N)C(=O)N1CCC2(CC1)C(=O)N(CC(=O)N[C@@H](CO)C(=O)N[C@@H]1CSc3ccccc3N(CC(=O)O)C1=O)CN2c1ccccc1,inactive,,NS [1]: inactive
NCCCC[C@H](N)C(=O)N[C@@H](CCCN=C(N)N)C(=O)N1CCC2(CC1)CN(CC(=O)N[C@@H]1CSc3ccccc3N(CC(=O)O)C1=O)C(=O)N2CCc1ccccc1,inactive,,
NCCCC[C@H](N)C(=O)N[C@@H](CCCN=C(N)N)C(=O)N1CCC2(CC1)C(=O)N(CC(=O)N[C@@H](CO)C(=O)N[C@@H]1CSc3ccccc3N(CC(=O)O)C1=O)CN2CCc1ccccc1,,,Kb (Homo sapiens): 794 nM; pKi (B1 bradykinin receptor): 7.62; pKi (B2 bradykinin receptor): 4.93
NCc1ccc(C(=O)NC(CCCN=C(N)N)C(=O)N2CCC3(CC2)C(=O)N(CC(=O)NC(CO)C(=O)N[C@@H]2CSc4ccccc4N(CC(=O)O)C2=O)CN3CCc2ccccc2)cc1 (stereo partly specified),inactive,inactive,
C[C@H](NC(=O)[C@@H](N)CCCCN)C(=O)N1CCC2(CC1)C(=O)N(CC(=O)N[C@@H](CO)C(=O)N[C@@H]1CSc3ccccc3N(CC(=O)O)C1=O)CN2CCc1ccccc1,inactive,inactive,
N=C(N)NCCCC(NC(=O)C1CCNCC1)C(=O)N1CCC2(CC1)C(=O)N(CC(=O)NC(CO)C(=O)N[C@@H]1CSc3ccccc3N(CC(=O)O)C1=O)CN2CCc1ccccc1 (stereo partly specified),inactive,inactive,
"NC(N)=NCCC[C@H](NC(=O)[C@@H](N)CCCN=C(N)N)C(=O)NCCCCCCCCCCC(=O)N[C@@H](CO)C(=O)N1Cc2ccccc2C[C@H]1C(=O)N1C2CCCCC2C[C@H]1C(=O)O (stereo partly specified) (H-RR[Aun]S[Tic][Oic(3aξ,7aξ)]-OH)",,,Kb (Rattus norvegicus): 79.4 nM
N=C(N)NCCCCC(=O)NC(CCCNC(=N)N)C(=O)N1CCC2(CC1)C(=O)N(CC(=O)NC(CO)C(=O)N[C@@H]1CSc3ccccc3N(CC(=O)O)C1=O)CN2CCc1ccccc1 (stereo partly specified),inactive,inactive,
NCCCC[C@H](N)C(=O)N[C@@H](CCCN=C(N)N)C(=O)N1CCC2(CC1)C(=O)N(CC(=O)N[C@@H](CO)C(=O)N[C@@H]1CSc3ccccc3N(CC(=O)O)C1=O)CN2CCC1Cc2ccccc2C1,inactive,,NS [1]: inactive
C[C@@H](O)[C@H](NC(=O)CN1CN(CCc2ccccc2)C2(CCN(C(=O)[C@H](CCCN=C(N)N)NC(=O)[C@@H](N)CCCCN)CC2)C1=O)C(=O)N[C@@H]1CSc2ccccc2N(CC(=O)O)C1=O,inactive,,
C[C@H](N)C(=O)N[C@@H](CCCN=C(N)N)C(=O)N1CCC2(CC1)C(=O)N(CC(=O)N[C@@H](CO)C(=O)N[C@@H]1CSc3ccccc3N(CC(=O)O)C1=O)CN2CCc1ccccc1,inactive,inactive,
C[C@H](NC(=O)CN1CN(CCc2ccccc2)C2(CCN(C(=O)[C@H](CCCN=C(N)N)NC(=O)[C@@H](N)CCCCN)CC2)C1=O)C(=O)N[C@@H]1CSc2ccccc2N(CC(=O)O)C1=O,inactive,,
